Reference: ChEMBL document CHEMBL4387708, “Enhancement of Benzothiazoles as Pteridine Reductase-1 Inhibitors for the Treatment of Trypanosomatidic Infections” (J Med Chem, 2019)

Assays:
[1] = Inhibition of N-terminal His-tagged Trypanosoma brucei pteridine reductase 1 using di-hydrobiopterine as substrate measured at 1 min interval for 50 mins in presence of NADPH
Procedure, shortened: (§1)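 Photometric PTR1 assay with NADPH and dihydrobiopterin substrate. H₄B formation is coupled non-enzymatically to cytochrome c reduction, read as signal increase at 550 nm.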

Pteridine reductase 1 = target: T1, Pteridine reductase 1 (Leishmania major, UniProt Q01782); experiment: Inhibition of Leishmania major pteridine reductase 1 using di-hydrobiopterine as substrate in presence of NADPH; settings: read-out: IC50; procedure, shortened: as §1
T1 sequence (Q01782 whole entry): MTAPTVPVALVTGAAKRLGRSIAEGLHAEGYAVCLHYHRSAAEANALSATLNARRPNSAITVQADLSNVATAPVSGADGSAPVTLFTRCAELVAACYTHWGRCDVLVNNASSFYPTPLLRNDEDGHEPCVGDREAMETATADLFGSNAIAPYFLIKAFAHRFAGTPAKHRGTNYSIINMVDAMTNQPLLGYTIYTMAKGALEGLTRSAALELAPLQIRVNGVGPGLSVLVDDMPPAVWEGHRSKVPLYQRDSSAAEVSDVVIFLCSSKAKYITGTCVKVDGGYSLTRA

Cytochrome P450 1A2 = target: T2, Cytochrome P450 1A2 (Homo sapiens, UniProt P05177); experiment: Inhibition of human CYP1A2 expressed in baculovirus infected insect cells using beetle D-luciferin as substrate preincubated for 30 mins followed by NADPH addition and measured after 30 mins by CYP450-Glo assay
T2 sequence (P05177 whole entry): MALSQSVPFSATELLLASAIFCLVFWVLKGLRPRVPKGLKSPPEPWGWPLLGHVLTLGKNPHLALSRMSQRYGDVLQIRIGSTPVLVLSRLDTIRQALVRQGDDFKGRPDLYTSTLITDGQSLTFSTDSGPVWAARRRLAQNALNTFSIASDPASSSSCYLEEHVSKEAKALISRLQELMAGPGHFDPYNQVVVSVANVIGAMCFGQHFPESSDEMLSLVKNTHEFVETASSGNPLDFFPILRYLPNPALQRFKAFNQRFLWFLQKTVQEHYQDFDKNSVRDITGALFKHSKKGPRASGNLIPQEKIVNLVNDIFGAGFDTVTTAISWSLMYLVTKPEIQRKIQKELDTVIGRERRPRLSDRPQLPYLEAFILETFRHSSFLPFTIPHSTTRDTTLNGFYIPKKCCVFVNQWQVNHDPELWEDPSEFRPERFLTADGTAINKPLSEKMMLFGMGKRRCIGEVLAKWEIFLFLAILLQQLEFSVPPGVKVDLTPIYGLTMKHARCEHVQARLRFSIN

[2] = target: T3, Pteridine reductase 1 (Leishmania major) (UniProt Q01782); experiment: Inhibition of Leishmania major pteridine reductase 1 at 50 uM using di-hydrobiopterine as substrate in presence of NADPH relative to control; procedure, shortened: as §1
T3 sequence (whole entry): T1 sequence (Q01782 whole entry)

[3] = target: Voltage-gated inwardly rectifying potassium channel KCNH2 (Homo sapiens, UniProt Q12809); experiment: Displacement of Tracer Red from human ERG by fluorescence polarization assay
[4] = Mitochondrial toxicity in human 786-O cells measured after 6 hrs by MitoTracker Red chloromethyl-X-rosamine based assay; type: cell-based, 786-0
Trypanosoma brucei [5] = experiment: Growth inhibition of Trypanosoma brucei bloodstream forms at 10 uM measured after 72 hrs by resazurin-based fluorescence assay relative to control; type: organism-based; settings: for inhibition at 10 µM: Trypanosoma brucei, read-out: GI
Cytochrome P450 3A4 = Cytochrome P450 3A4 (Homo sapiens, UniProt P08684); experiment: Inhibition of human CYP3A4 expressed in baculovirus infected insect cells using beetle D-luciferin as substrate preincubated for 30 mins followed by NADPH addition and measured after 30 mins by CYP450-Glo assay
Cytochrome P450 2C19 = Cytochrome P450 2C19 (Homo sapiens, UniProt P33261); experiment: Inhibition of human CYP2C19 expressed in baculovirus infected insect cells using beetle D-luciferin as substrate preincubated for 30 mins followed by NADPH addition and measured after 30 mins by CYP450-Glo assay
[6] = Cytotoxicity against human U2OS cells assessed as reduction in cell number; type: cell-based
[7] = Cytotoxicity against human A549 cells after 48 hrs by Celltiter-glo assay; type: cell-based
[8] = Selectivity ratio of IC50 for Leishmania major pteridine reductase 1 to IC50 for N-terminal His-tagged Trypanosoma brucei pteridine reductase 1
Trypanosoma brucei [9] = experiment: Inhibition of N-terminal His-tagged Trypanosoma brucei pteridine reductase 1 at 50 uM using di-hydrobiopterine as substrate measured at 1 min interval for 50 mins in presence of NADPH relative to control; procedure, shortened: as §1
Trypanosoma cruzi = experiment: Growth inhibition of trypomastigote form of Trypanosoma cruzi Y infected in human U2OS cells at 50 uM measured after 72 hrs by DRAQ5 DNA dye based confocal microscopic analysis relative to control; type: organism-based; settings: for inhibition at 50 µM: Trypanosoma cruzi, Y, U2OS, read-out: GI; for growth inhibition (GI): trypanosoma cruzi, 50 µM
Leishmania infantum = experiment: Growth inhibition of luciferase expressing Leishmania infantum axenic amastigotes infected in human THP1 cells at 10 uM measured after 72 hrs by steady-glo luminescence assay relative to control; type: organism-based; settings: for growth inhibition (GI): leishmania infantum, 72 h, 10 µM; for inhibition at 10 µM: Leishmania infantum, THP-1, 72 h, read-out: GI
Cytochrome P450 2C9 = Cytochrome P450 2C9 (Homo sapiens, UniProt P11712); experiment: Inhibition of human CYP2C9 expressed in baculovirus infected insect cells using beetle D-luciferin as substrate preincubated for 30 mins followed by NADPH addition and measured after 30 mins by CYP450-Glo assay
Cytochrome P450 2D6 = Cytochrome P450 2D6 (Homo sapiens, UniProt P10635); experiment: Inhibition of human CYP2D6 expressed in baculovirus infected insect cells using beetle D-luciferin as substrate preincubated for 30 mins followed by NADPH addition and measured after 30 mins by CYP450-Glo assay
[10] = Cytotoxicity against human THP1 cells after 72 hrs by MTT assay; type: cell-based, THP-1; settings: read-out: NOAEL

Chain of Cytochrome P450 2C9 (P11712 whole entry): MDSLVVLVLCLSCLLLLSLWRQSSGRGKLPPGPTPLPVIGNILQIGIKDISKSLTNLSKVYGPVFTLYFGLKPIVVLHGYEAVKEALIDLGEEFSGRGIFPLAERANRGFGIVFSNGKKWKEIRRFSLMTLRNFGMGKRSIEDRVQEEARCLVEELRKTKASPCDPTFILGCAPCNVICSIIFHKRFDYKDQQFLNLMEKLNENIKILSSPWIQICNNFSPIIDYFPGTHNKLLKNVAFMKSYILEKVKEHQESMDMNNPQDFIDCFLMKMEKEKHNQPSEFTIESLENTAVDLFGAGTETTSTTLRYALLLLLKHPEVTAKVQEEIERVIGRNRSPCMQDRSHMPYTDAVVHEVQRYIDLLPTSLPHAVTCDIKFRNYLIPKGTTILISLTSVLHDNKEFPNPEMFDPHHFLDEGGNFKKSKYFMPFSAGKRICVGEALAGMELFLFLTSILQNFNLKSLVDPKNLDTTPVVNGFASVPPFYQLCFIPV
Chain of Cytochrome P450 2C19 (P33261 whole entry): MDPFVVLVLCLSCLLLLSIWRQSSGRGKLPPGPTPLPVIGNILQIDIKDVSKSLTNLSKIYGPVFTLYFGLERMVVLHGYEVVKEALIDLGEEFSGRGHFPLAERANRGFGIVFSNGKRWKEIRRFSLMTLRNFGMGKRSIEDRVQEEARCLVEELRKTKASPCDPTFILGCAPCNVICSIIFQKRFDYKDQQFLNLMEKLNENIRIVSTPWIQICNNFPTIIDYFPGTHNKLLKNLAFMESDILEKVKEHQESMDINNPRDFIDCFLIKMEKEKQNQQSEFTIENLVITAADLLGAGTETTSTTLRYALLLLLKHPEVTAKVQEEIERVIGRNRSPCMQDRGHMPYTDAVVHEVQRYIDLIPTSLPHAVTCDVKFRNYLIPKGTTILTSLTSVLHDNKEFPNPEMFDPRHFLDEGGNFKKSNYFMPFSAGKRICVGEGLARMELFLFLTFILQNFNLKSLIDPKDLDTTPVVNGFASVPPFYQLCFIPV
Chain of Cytochrome P450 2D6 (P10635 whole entry): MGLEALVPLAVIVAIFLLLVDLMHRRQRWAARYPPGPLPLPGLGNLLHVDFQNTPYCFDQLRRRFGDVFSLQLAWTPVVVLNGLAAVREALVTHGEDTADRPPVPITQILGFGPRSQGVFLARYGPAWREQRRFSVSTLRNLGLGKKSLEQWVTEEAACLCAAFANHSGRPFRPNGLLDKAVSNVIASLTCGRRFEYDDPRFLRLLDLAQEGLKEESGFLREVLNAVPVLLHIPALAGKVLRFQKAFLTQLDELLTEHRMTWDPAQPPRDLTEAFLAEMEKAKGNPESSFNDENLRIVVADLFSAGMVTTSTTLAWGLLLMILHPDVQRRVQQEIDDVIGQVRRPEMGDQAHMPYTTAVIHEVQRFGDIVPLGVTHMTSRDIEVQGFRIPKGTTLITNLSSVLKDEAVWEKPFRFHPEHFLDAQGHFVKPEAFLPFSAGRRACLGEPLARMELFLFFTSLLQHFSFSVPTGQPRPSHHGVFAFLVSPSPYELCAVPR
Chain of Cytochrome P450 3A4 (P08684 whole entry): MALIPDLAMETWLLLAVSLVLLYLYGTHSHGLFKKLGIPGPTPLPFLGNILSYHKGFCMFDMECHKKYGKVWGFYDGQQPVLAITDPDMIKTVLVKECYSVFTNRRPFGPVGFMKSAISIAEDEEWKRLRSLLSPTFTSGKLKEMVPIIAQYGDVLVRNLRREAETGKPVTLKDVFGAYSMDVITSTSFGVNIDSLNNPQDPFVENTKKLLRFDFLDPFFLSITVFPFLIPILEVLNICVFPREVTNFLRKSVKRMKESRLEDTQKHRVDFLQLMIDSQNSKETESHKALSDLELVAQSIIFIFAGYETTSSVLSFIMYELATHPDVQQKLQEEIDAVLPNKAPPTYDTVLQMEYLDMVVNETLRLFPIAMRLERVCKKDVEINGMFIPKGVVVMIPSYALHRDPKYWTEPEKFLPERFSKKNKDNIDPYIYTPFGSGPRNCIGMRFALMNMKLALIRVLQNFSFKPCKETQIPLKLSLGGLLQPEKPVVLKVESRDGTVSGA
Chain of Voltage-gated inwardly rectifying potassium channel KCNH2 (Q12809 whole entry): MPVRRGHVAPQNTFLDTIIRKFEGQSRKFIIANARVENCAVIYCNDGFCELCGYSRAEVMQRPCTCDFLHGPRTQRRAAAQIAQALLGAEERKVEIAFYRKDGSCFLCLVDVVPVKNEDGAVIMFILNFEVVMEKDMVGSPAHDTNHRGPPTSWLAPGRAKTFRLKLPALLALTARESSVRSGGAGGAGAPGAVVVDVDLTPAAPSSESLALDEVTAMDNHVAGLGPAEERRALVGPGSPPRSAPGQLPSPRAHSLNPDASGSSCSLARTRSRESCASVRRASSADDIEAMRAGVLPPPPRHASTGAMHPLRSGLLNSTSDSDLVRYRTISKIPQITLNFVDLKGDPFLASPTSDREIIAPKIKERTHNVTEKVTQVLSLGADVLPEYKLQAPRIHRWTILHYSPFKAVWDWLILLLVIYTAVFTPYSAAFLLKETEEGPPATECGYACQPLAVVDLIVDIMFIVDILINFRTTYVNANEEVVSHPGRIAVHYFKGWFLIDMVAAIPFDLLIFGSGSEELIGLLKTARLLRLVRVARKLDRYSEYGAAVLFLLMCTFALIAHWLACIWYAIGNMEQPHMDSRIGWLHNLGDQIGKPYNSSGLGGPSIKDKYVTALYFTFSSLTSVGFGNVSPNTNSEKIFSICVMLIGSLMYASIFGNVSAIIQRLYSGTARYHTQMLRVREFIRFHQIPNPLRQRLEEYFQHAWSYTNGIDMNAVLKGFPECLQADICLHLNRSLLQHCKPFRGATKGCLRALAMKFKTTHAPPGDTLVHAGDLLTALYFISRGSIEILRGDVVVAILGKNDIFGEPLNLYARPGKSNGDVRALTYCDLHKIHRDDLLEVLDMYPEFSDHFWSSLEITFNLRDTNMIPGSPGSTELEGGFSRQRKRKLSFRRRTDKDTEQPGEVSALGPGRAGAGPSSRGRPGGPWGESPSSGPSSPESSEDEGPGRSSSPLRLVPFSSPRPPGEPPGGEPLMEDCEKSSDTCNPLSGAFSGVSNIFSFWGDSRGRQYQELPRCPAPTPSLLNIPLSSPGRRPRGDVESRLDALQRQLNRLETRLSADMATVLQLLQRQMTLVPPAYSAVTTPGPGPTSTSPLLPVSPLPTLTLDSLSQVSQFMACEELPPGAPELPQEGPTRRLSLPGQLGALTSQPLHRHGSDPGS

| Structure (SMILES) | IC50 [1] [µM] | IC50 (Pteridine reductase 1) [µM] | IC50 (Cytochrome P450 1A2) [µM] | inhibition [2] [%] | IC50 (Cytochrome P450 3A4) [µM] | IC50 (Cytochrome P450 2C19) [µM] | Ratio IC50 [8] | inhibition (Trypanosoma brucei [9]) [%] | IC50 (Cytochrome P450 2C9) [µM] | IC50 (Cytochrome P450 2D6) [µM] | IC50 [3] [µM] | IC50 at 6 h [4] [µM] | inhibition at 10 µM (Trypanosoma brucei [5]) [%] | GI50 [6] [µM] | GI50 at 48 h [7] [µM] | inhibition at 50 µM (Trypanosoma cruzi) [%] | growth inhibition (GI) (Leishmania infantum) | MNTC at 72 h [10] [µM] | growth inhibition (GI) (Trypanosoma cruzi) | further results |
| --- | --- | --- | --- | --- | --- | --- | --- | --- | --- | --- | --- | --- | --- | --- | --- | --- | --- | --- | --- | --- |
| CCc1nc(N)nc(N)c1-c1ccc(Cl)cc1 [PYRIMETHAMINE] | 0.09 | 13.6 |  |  |  |  |  |  |  |  |  |  |  |  |  |  |  |  |  |  |
| COc1ccc2nc(N)sc2c1 |  |  | 10 to 25 | 15.2 | 10 to 25 | 10 to 25 | 2 to 100 | 29.9 | > 25 | < 10 | < 10 | < 10 | 6 | > 25 | < 10 | 32.9 | Non-Toxic | > 25 |  |  |
| CSc1ccc2nc(N)sc2c1 |  |  | < 10 | 26.9 | > 25 | < 10 | 2 to 100 | 16.7 | > 25 | < 10 | < 10 | < 10 | 12 | > 25 | > 25 | 22.5 | Non-Toxic | > 25 |  |  |
| Nc1nc2c(O)cc(C(=O)NCc3ccccc3)cc2s1 |  | 2.48 | > 25 | > 60 | < 10 | 10 to 25 | 2 to 100 | 47.8 | > 25 | < 10 | > 25 | > 25 | 15 | > 25 | > 25 | 28.8 |  | > 25 |  | inhibition at 10 µM (Leishmania infantum): 11% |
| COC(=O)C1CCN(C(=O)c2ccc3nc(N)sc3c2)CC1 |  |  | 10 to 25 | 23.3 | 10 to 25 | > 25 | 2 to 100 | 36.4 | 10 to 25 | 10 to 25 | > 25 | > 25 | 19 | > 25 | > 25 | 64.2 |  | > 25 |  | inhibition at 10 µM (Leishmania infantum): 8% |
| Nc1nc2ccc(C(=O)NCCc3cccs3)cc2s1 | 7.5 |  | 10 to 25 | 18.3 | > 25 | > 25 | 2 to 100 | > 60 | > 25 | < 10 | < 10 | > 25 | 17 | > 25 | > 25 | 29.8 | Non-Toxic | > 25 |  |  |
| Nc1nc2ccc(OC(F)(F)F)cc2s1 [RILUZOLE] | 15.1 | 94.1 |  | > 60 |  |  |  | > 60 |  |  |  | > 25 |  | > 25 | 10 to 25 |  | Non-Toxic | > 25 | Non-Toxic | growth inhibition (GI) (Trypanosoma brucei [5]; trypanosoma brucei, 10 µM): Non-Toxic |
| Nc1nc2ccc(S(=O)(=O)Cc3ccccc3)cc2s1 | 57.6 |  | > 25 | 27.1 | > 25 | > 25 | 2 to 100 | > 60 | > 25 | 10 to 25 | > 25 | > 25 | 5 | > 25 | > 25 |  | Non-Toxic | > 25 | Non-Toxic |  |
| Nc1nc2ccc(S(=O)(=O)Cc3ccc(Cl)c(Cl)c3)cc2s1 |  |  | > 25 | 26.9 | 10 to 25 | < 10 | 2 to 100 | 16.7 | > 25 | < 10 | > 25 | > 25 | 37 | > 25 | 10 to 25 | 32.8 |  | 10 to 25 |  | inhibition at 10 µM (Leishmania infantum): 21% |
| COc1cc(CNC(=O)c2ccc3nc(N)sc3c2)cc(OC)c1OC |  |  | > 25 | 67.1 | > 25 | > 25 | 2 to 100 | 30.8 | > 25 | > 25 | > 25 | > 25 | 9 | > 25 | > 25 | 19.8 | Non-Toxic | > 25 |  |  |

More lines, main results first:

| IC50 [1] [µM] | IC50 (Pteridine reductase 1) [µM] | IC50 (Cytochrome P450 1A2) [µM] | inhibition [2] [%] | IC50 (Cytochrome P450 3A4) [µM] | IC50 (Cytochrome P450 2C19) [µM] | Ratio IC50 [8] | inhibition (Trypanosoma brucei [9]) [%] | IC50 (Cytochrome P450 2C9) [µM] | IC50 (Cytochrome P450 2D6) [µM] | Structure (SMILES) | IC50 [3] [µM] | IC50 at 6 h [4] [µM] | inhibition at 10 µM (Trypanosoma brucei [5]) [%] | GI50 [6] [µM] | GI50 at 48 h [7] [µM] | inhibition at 50 µM (Trypanosoma cruzi) [%] | growth inhibition (GI) (Leishmania infantum) | MNTC at 72 h [10] [µM] | growth inhibition (GI) (Trypanosoma cruzi) | further results |
| --- | --- | --- | --- | --- | --- | --- | --- | --- | --- | --- | --- | --- | --- | --- | --- | --- | --- | --- | --- | --- |
|  |  | > 25 |  |  | > 25 |  |  |  | 10 to 25 | N=C(N)c1ccc(OCCCCCOc2ccc(C(=N)N)cc2)cc1 [PENTAMIDINE] |  | > 25 |  |  | > 25 |  |  | > 25 |  |  |
| 6.85 | 18.9 | > 25 | > 60 |  |  |  | > 60 |  |  | Nc1nc2ccc(C(=O)NCc3ccc(C(=O)NCc4ccccc4)cc3)cc2s1 | > 25 | > 25 | 53 | > 25 | > 25 |  | Non-Toxic | 10 to 25 | Non-Toxic |  |
| 58.1 |  | > 25 | 24.1 | 10 to 25 | > 25 | 2 to 100 | > 60 | > 25 | < 10 | Nc1nc2ccc(C(=O)N(CCO)Cc3ccccc3)cc2s1 | > 25 | > 25 | 8 | > 25 | > 25 |  |  | > 25 | Non-Toxic | inhibition at 10 µM (Leishmania infantum): 20% |
| 3.3 | 31.9 | > 25 | > 60 | > 25 |  |  | > 60 |  | > 25 | COC(=O)C1CCN(C(=O)c2ccc(COc3ccc4nc(N)sc4c3)cc2)CC1 | > 25 | > 25 | 52 | > 25 | > 25 | 27 | Non-Toxic | 10 to 25 |  |  |
| 21.8 |  | > 25 | 1.97 | > 25 | > 25 | 2 to 100 | > 60 | > 25 | > 25 | COC(=O)C1CCN(C(=O)c2ccc(CNC(=O)c3ccc4nc(N)sc4c3)cc2)CC1 | < 10 | < 10 | 24 | > 25 | > 25 |  | Non-Toxic | > 25 | Non-Toxic |  |
